Results on two compounds are retold here after paper PMC5615865 (Research in Pharmaceutical Sciences, 2017).

One data set concerns the target Jack bean urease (Canavalia ensiformis, UniProt P07374). Nature of the data set: Urease inhibitory assay. It counts as biochemical. The following applies: urea 25 mM, pH 7.4, 37°C, triplicate. The method in brief: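 Enzyme solution (2 mg/mL stock) was mixed with urea and test compound at various concentrations in 100 mM sodium phosphate, pH 7.4, then incubated 30 min at 37°C. An aliquot was taken into phenol–nitroprusside and alkaline hypochlorite–NaOH reagents and incubated a further 30 min at 37°C, and A625 was read. % inhibition was calculated against the solvent-plus-enzyme control, and IC50 was fitted. Run in triplicate with a hydroxyurea standard.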

For data set [1] the following is noted: no reference given; cited from earlier work.

The IC50 is the midpoint of a concentration-inhibition curve. Read a low IC50 as greater potency in that assay. A word on the pKa: it is the negative logarithm of the acid dissociation constant.

Sequence of Jack bean urease (P07374 whole entry, looked up): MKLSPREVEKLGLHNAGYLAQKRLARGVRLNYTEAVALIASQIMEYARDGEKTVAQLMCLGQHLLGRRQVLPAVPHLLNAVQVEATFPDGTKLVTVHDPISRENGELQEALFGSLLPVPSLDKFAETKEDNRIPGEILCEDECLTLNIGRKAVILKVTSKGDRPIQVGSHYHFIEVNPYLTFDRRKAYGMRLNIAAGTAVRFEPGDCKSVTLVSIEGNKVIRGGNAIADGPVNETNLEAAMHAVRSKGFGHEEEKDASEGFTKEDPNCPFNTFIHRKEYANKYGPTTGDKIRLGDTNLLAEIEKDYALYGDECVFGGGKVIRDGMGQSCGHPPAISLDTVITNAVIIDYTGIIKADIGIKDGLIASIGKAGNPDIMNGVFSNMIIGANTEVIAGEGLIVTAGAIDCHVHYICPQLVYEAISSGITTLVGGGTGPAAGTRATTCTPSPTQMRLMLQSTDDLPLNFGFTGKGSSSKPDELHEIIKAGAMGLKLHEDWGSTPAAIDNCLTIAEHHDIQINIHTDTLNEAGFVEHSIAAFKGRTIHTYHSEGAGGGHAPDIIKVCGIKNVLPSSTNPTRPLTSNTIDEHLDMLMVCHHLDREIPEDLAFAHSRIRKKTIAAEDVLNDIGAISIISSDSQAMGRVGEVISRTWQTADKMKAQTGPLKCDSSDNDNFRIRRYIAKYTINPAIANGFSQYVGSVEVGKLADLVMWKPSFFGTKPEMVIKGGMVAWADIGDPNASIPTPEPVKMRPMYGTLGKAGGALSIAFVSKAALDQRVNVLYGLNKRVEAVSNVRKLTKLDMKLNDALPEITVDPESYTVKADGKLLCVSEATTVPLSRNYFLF

Turning to `NC(=O)NO` [hydroxyurea], the IC50 against Jack bean urease came to 100 µM.
`COC(=O)CC(C)=O` [methyl acetoacetate]: the pKa in data set [1] is 11.0.
